Screening results deposited in PubChem BioAssay by several laboratories.
LMPTP inh: LMPTP phosphatase inhibitors, primary screen, biochemical, fluorescence intensity, uHTS; Low molecular weight phosphotyrosine protein phosphatase (Homo sapiens), P24666; recombinant LMPTP-A, OMFP fluorogenic substrate; inhibition, % at 20 µM; 360,000 tested, 0.22% active; AID 651560, 2012;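 active = compounds that cut the enzyme signal by at least half of the control window in the single-dose screen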
Target sequence (P24666 whole entry, looked up): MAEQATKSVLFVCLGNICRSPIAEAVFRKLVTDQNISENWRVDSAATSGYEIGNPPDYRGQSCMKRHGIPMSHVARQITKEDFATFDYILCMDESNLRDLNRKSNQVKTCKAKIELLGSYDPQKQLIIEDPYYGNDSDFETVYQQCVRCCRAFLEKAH
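material = LMPTP-A | quantity = 0.625 nM enzyme | reagent = OMFP substrate, 400 µM final | buffer or medium = Bis-Tris pH 6.0, DTT, detergent | detection = endpoint fluorescence intensity from OMFP dephosphorylation | dosing = single 20 µM dose | read-out basis = % inhibition relative to no-enzyme and uninhibited control wells | control set = no-enzyme and uninhibited controls | timing = 50 min at room temperature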
PP1 counter: PP1-alpha phosphatase inhibitors, primary screen, counter-screen for PP5 inhibitor project, biochemical, fluorescence, OMFP substrate, single point; Serine/threonine-protein phosphatase PP1-alpha catalytic subunit (Homo sapiens), P62136; purified PP1alpha; inhibition, % at 6.7 µM; 320,000 tested, 0.9% active; AID 2235, 2010;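 active = inhibition above the mean inhibition of all tested compounds plus 3 SD, computed separately for each screening campaign, cut at about 15% in these data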
Scp-1 inhibitor: Scp-1 phosphatase inhibitors, primary screen, biochemical, colorimetric, uHTS. Carboxy-terminal domain RNA polymerase II polypeptide A small phosphatase 1 (Homo …. Recombinant Scp1, phosphopeptide, malachite green phosphate absorbance. inhibition, % at 20 µM. 340,000 tested, 0.88% active. AID 493091, 2011;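 active = inhibition above about 50% at 20 µM, limit read from the data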
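Assay system: SCP-1 catalytic fragment, aa 76-261 | Buffer or medium: Tris acetate buffer pH 5.5 with MgCl2 and Tween-20 | Compound: One concentration, 20 µM, with 1.0% DMSO | Also added: Phospho 17-mer peptide substrate | Signal: Absorbance at 630 nm | Incubation: 45 min enzyme reaction at room temperature | Measure: % inhibition of SCP-1 phosphate liberation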
PP5 primary: PP5 phosphatase inhibitors, primary screen, biochemical, fluorescence; inhibition, % at 6.7 µM; 320,000 tested, 0.18% active; AID 1987, 2009; purified PP5c, OMFP substrate fluorescence; Serine/threonine-protein phosphatase 5 (Homo sapiens), P53041;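 active = inhibition above the campaign's mean inhibition across all tested compounds plus 3 SD, cut at about 9.5% in these data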
Target sequence (P53041 whole entry, looked up): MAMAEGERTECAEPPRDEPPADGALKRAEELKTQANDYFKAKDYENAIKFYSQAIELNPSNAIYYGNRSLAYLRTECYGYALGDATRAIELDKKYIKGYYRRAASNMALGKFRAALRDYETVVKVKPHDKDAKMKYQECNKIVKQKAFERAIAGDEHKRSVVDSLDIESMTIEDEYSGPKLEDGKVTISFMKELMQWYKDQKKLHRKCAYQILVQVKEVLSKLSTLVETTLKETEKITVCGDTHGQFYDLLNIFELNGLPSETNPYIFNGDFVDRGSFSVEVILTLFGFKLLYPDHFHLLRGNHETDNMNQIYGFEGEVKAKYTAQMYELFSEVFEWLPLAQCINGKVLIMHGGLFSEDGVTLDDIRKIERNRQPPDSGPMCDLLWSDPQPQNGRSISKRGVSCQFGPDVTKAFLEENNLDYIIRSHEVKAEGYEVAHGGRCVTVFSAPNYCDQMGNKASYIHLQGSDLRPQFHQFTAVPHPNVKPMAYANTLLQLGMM
STEP inh: STEP phosphatase inhibitors, primary screen, biochemical, fluorescence intensity, uHTS | recombinant STEP, OMFP fluorogenic substrate | inhibition, % at 20 µM | 360,000 tested, 0.25% active | Tyrosine-protein phosphatase non-receptor type 5 (Homo sapiens), P54829;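 active = inhibition at 20 µM, scaled per plate between control wells, above about 37%, limit read from the data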
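System: isolated STEP enzyme; schedule: 20 min enzyme reaction at room temperature, protected from light; medium: Bis-Tris buffer pH 6.0, 2.5 mM DTT, 0.005% Tween 20; signal: fluorescence, 480/540 nm; dosing: single compound dose of 20 µM, 1% DMSO final; also added: OMFP substrate, 25 µM final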
PP1 confirm: PP1 phosphatase inhibitors, confirmation, biochemical, fluorescence, OMFP substrate, triplicate; AID 2358, 2010; purified PP1alpha; inhibition, % at 6.7 µM; 1,900 tested, 52% active; shares compounds with PP1 counter;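 active = mean PP1 inhibition above a set limit taken from the earlier primary screen, cut at about 15% in these data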
PP5 counter: PP5 phosphatase inhibition by PP1 hits, confirmation, counter-screen for PP1 inhibitor project, biochemical, fluorescence, triplicate | shares compounds with PP1 counter | purified PP5c, OMFP fluorescence | inhibition, % at 6.7 µM | 1,900 tested, 4% active | AID 2360, 2010;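 active = mean PP5 inhibition over triplicate wells above about 9.5% taken from the earlier PP1 screen, limit read from the data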
Hits are given with their value; i = inactive; nt = no result given. Only some compounds are listed: those with a hit (about 1.9% of all), similar ones and a draw of the others.

SMILES | LMPTP inh | PP1 counter | Scp-1 inhibitor | PP5 primary | STEP inh | PP1 confirm | PP5 counter
Cc1ccc(C(=O)Nc2nc(-c3ccccn3)cs2)cc1S(=O)(=O)N1CCOCC1 | i | 31 | i | i | i | 35 | i
Clc1ccc(C2[C@H]3CN(Cc4cccnc4)[C@H](c4ccccc4)C34CC2(c2ccccc2)C4)cn1 (stereo partly drawn) | nt | 21 | i | i | nt | 17 | i
CCOc1cc(/C=N/N=C(N)N)ccc1OCc1ccc(Cl)cc1 | i | 19 | i | i | i | i | i
COc1ccccc1-c1noc(CCCC(=O)Nc2ccc(C(N)=O)cc2)n1 | i | i | i | i | i | nt | nt
CC1=NN(c2nc3ccccc3[nH]2)C(=O)/C1=C/N(C)C | i | 23.3 | i | i | i | i | i
COc1cc([N+](=O)[O-])cc(/C=N\NC(=O)C2COc3ccccc3O2)c1O (stereo not drawn) | i | 32 | i | i | i | 26 | i
CCc1ccc2[nH]c(=O)c(CN(Cc3ccc4c(c3)OCO4)Cc3nnnn3C3CCCC3)cc2c1 | i | 21 | i | i | i | i | i
COc1ccc(/C=C2\SC(=O)N(CC(=O)NNC(=O)c3ccccc3O)C2=O)cc1 | i | 17.8 | i | i | i | 22.8 | i
N=C1/C(=C/c2ccc(-c3cccc(C(=O)O)c3)o2)C(=O)N=C2SC=C(c3ccccc3)N12 | 88.8 | 71.7 | 68.2 | i | 64.4 | 44.2 | i
O=C1/C(=C/C=C/c2ccco2)SC(=S)N1NS(=O)(=O)c1ccccc1 | 61.5 | 21.2 | 82.2 | i | 42.6 | i | i
CCn1cc(C(=O)O)c(=O)c2cc(F)c(N3CCN(S(=O)(=O)c4ccc(Br)cc4)CC3)cc21 | nt | 19 | nt | i | nt | 41 | i
CCC(O)CC(C(=O)NNc1ccccc1)C(=O)NNc1ccccc1 (stereo not drawn) | i | i | i | i | i | nt | nt
O=C(Nc1nnc(-c2ccco2)o1)c1ccc(N2C(=O)CCC2=O)cc1 | i | i | i | i | i | nt | nt
CCN1CCN(c2ccc(NC(=O)COc3ccccc3Cl)cc2)CC1 | i | i | i | i | i | nt | nt
O=C(Nc1ccccc1Cl)c1cc(C2CCCN(C(=O)OCCF)C2)on1 (stereo not drawn) | i | nt | nt | nt | i | nt | nt
O=C(COC(=O)Cc1ccc(F)cc1)NCc1ccco1 | i | i | i | i | i | nt | nt
c1ccc(N2CCN(Cc3ccnc4ccccc34)CC2)cc1 | i | i | i | i | i | nt | nt
OCCCn1c(CCNc2nc(-c3ccc(F)cc3)cs2)nc2cc(C(F)(F)F)ccc21 | i | i | i | i | i | nt | nt
COc1ccc2c(c1)cc(C(=O)N/N=C/c1c(O)c(C(=O)O)cc3ccccc13)n2C | i | 35 | i | i | i | 30 | i
CCN(c1ccccc1)S(=O)(=O)c1ccc(C(=O)Nc2nnc(-c3ccco3)o2)cc1 | i | 19 | i | i | i | 23 | i
CC1(C)CC(=O)C2=C(C1)OC(N)=C(C#N)C21C(=O)N(Cc2ccccc2Cl)c2ccccc21 (stereo not drawn) | i | i | i | i | i | nt | nt
Cc1cc2oc(=O)cc(CN3CCCCC3C)c2c(C)c1Cl (stereo not drawn) | i | i | i | i | i | nt | nt
COc1ccc(C(=O)N/N=C/c2ccc(OC(=O)c3cccs3)cc2)cc1 | i | i | i | i | i | nt | nt
O=C(Nc1ccc2nn(-c3ccccc3)nc2c1)c1ccc2c(c1)OCCO2 | i | i | i | i | i | nt | nt
Cc1cc([N+](=O)[O-])cc(C)c1OCC(=O)N/N=C/c1ccc(OC(=O)c2ccccc2)cc1 | i | i | i | i | i | nt | nt
SMILES | LMPTP inh | PP1 counter | Scp-1 inhibitor | PP5 primary | STEP inh | PP1 confirm | PP5 counter
CCCn1c(N)c(C(=O)CSc2nc(C)nc3sc(C)c(C)c23)c(=O)[nH]c1=O | i | 22.3 | i | i | i | i | i
C=CCn1c(=O)c2ccccc2n2c(SCC(=O)NCC)nnc12 | i | i | i | i | i | nt | nt
O=C(Nc1ccccc1N1CCN(C(=O)c2ccc(Cl)cc2)CC1)c1cc(Br)ccc1Cl | i | 18 | i | i | i | i | i
CCCCCCc1cc2cc(-c3nnc(-c4ccccc4O)o3)c(=O)oc2cc1O | i | i | i | i | i | nt | nt
CN(CC1CCCO1)S(=O)(=O)c1ccc(C(=O)Nc2nc(-c3ccccn3)cs2)cc1 (stereo not drawn) | i | 29 | i | i | i | 28 | i
Cc1ccccc1CCNC(=O)Cn1nc(C)c2c(C)n(-c3ccccc3)nc2c1=O | i | i | i | i | i | nt | nt
Oc1c(CN2CCN(c3ccccc3)CC2)cc(Br)c2cccnc12 | i | 29 | i | i | i | 32 | i
O=C1/C(=C/c2cccs2)SC(=S)N1NS(=O)(=O)c1ccccc1 | i | i | i | i | i | nt | nt
O=C(NCCCCNC(=O)c1cccnc1)c1cccnc1 | i | i | i | i | i | nt | nt
CCn1c(SCC(=O)c2ccc3c(c2)Cc2ccccc2-3)nnc1-c1ccc(N)cc1 | i | 21 | i | i | i | 20 | i
O=C(N/N=C/c1ccc2c(c1)OCO2)c1ccc(NC(=O)c2ccc(F)cc2)cc1 | i | 18.9 | i | i | i | 30.1 | i
CCc1ccccc1OCC(=O)Nc1nc(-c2cccnc2)cs1 | i | 44.8 | i | 10.1 | i | 44.0 | i
CCC(c1nnc(SCC(=O)Nc2nnc(-c3ccccc3)o2)n1Cc1ccccc1)N(C)C (stereo not drawn) | i | i | i | i | i | nt | nt
CC(=O)c1ccc(N(CC(=O)NC2CCS(=O)(=O)C2)S(=O)(=O)c2ccc(C)cc2)cc1 (stereo not drawn) | i | nt | i | nt | i | nt | nt
CCCCOc1ccc(Cc2c(Cl)nc(SC)nc2N2CCOCC2)cc1 | i | i | i | i | i | nt | nt
Brc1ccc(-c2csc(/N=C/N3CCOCC3)n2)cc1 | i | i | i | i | i | nt | nt
O=C(O)COc1ccc2c(c1)O/C(=C\c1cccs1)C2=O | i | i | i | i | i | nt | nt
COc1ccccc1C(=O)Nc1ccc(N2CCCCC2)cc1 | i | i | i | i | i | nt | nt
Nc1[nH]n(-c2ccccc2)c(=O)c1N=Nc1ccccc1[N+](=O)[O-] | i | i | i | i | i | nt | nt
CCCCN(C(=O)Cc1ccc(S(=O)(=O)N2CCOCC2)s1)c1ccccc1 | i | i | i | i | i | nt | nt
CCOC(=O)c1cc(-c2ccccc2)sc1NC(=O)COC(=O)c1ccc(Cl)c(S(N)(=O)=O)c1 | i | i | i | i | i | nt | nt
COc1ccc(CC(=O)Nc2c3c(nn2-c2ccccc2C)CS(=O)C3)cc1 (stereo not drawn) | i | 22 | i | i | i | i | i
